Measurements from different studies.
Compare with care: the assays were run in different laboratories.
Target: Dual specificity protein kinase TTK (TTK, Homo sapiens, UniProt P33981)
One construct used (P33981 1-857): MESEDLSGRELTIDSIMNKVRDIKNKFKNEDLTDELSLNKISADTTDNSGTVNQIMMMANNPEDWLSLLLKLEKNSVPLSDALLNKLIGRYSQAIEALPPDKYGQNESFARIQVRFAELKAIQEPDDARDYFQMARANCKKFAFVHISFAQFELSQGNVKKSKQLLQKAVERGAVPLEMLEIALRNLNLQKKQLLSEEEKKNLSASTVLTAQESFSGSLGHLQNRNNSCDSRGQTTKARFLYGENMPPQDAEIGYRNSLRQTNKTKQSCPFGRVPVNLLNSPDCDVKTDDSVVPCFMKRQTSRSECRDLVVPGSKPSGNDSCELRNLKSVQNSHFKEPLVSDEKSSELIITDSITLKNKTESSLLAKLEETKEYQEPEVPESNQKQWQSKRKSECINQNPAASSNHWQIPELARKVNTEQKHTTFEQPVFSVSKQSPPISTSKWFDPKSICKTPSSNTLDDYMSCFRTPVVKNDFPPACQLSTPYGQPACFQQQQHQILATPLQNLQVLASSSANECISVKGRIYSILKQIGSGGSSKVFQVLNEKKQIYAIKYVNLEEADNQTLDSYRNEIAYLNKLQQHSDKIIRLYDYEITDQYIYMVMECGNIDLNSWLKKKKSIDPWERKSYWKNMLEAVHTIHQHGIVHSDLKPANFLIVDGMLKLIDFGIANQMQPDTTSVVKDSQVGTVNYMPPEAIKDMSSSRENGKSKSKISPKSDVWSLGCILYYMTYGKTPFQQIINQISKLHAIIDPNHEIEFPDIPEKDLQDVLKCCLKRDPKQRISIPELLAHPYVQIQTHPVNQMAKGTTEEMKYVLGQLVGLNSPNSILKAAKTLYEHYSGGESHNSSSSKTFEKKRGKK

Structure (SMILES) | test | conditions | quantity | result
CC(C)(C)c1cc(C=C(C#N)C#N)cc(Br)c1O | enzyme activity, inhibitor | 0.5 µM | remaining activity | 101%
Nc1ncc(-c2nc(N3CCOCC3)nc(N3CCOCC3)n2)c(C(F)F)n1 | binding, competition with immobilised ligand | 10 µM | remaining binding | 84%
Cc1nn(C)cc1-c1nc2c(N3CCN(Cc4ccc(Cl)cc4)CC3)c(Cl)cnc2[nH]1 | binding, competition with immobilised ligand | 1 µM | remaining binding | 100%
O=c1[nH]c2ccccc2n1C1CCN(Cc2ccc(-c3[nH]c4cc5ncnc5cc4nc3-c3ccccc3)cc2)CC1 | cell-free assay | 0.5 µM | remaining signal | 104%
Cn1cncc1[C@@](O)(COc1ccc(C#N)cc1-c1ccc(OC(F)(F)F)cc1)c1ccc(C#N)cc1 | cell-free assay, competition with immobilised ligand | 1 µM | remaining binding | 100%
Cn1cc(-c2cc(F)cc(N3CCn4c(cc5c4CCCC5)C3=O)c2CO)cc(Nc2ccc(N3CCN(C4COC4)CC3)cn2)c1=O | enzyme activity, inhibitor | 0.1 µM | inhibition | -17%
COc1ncccc1-c1cnn2ccc(N3CCN(C(=O)OC(C)C)CC3)nc12 | binding, competition with immobilised ligand | 1 µM | remaining binding | 100%
N#CC1(c2ccccn2)CCN(Cc2cc(C(=O)O)c(=O)n3ccccc23)CC1 | cell-free assay, competition with immobilised ligand | 1 µM | remaining binding | 88%
Cn1cc(-c2cccc(N3CCc4c(sc5c4CC(C)(C)C5)C3=O)c2CO)cc(Nc2ccncn2)c1=O | enzyme activity, inhibitor | 1 µM | inhibition | -3%
